Source: PubChem BioAssay (several laboratories)
CaV13 ICDI inh – Primary screen for inhibitors of IQ motif and Ca2+-dependent inactivation inhibitor domain binding in CACNA1D, Förster resonance energy transfer in living cells, …; HEK cells, CFP/YFP FRET ICDI-IQ, plate reader, 10 min; percent FRET-ratio fall versus neutral wells; inhibition, % at 12.3 µM; AID 743397; actives 0.098% (n = 340,000);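 active means mean replicate inhibition of at least 30% and at least 1% of replicates passing that level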
RanGTP-Imp inh – inhibitors of RanGTP-importin-beta interaction, primary screen, biochemical, FRET, CFP-Ran, YFP-importin-beta, homogeneous. Ran GTPase (GTP-bound) - importin-beta complex. cell-free CFP-Ran/YFP-importin-beta FRET ratio. inhibition, % (no concentration beside the values). actives 1.1% (n = 300,000);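 active means more than half of the replicate wells show a fall in the fluorescence ratio signal beyond about 16%, limit read from the data, passing the limit was not always enough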
Runt-CBFb FRET – inhibitors of RUNX1 Runt–CBFb binding, primary screen, biochemical, FRET, Cerulean-Runt, Venus-CBFb, uHTS; Cerulean-Runt/Venus-CBFb FRET ratio 530/480, 1 h; actives 0.46% (n = 220,000); inhibition, % at 20 µM; AID 1496, 2009;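 active means inhibition over about 50% at 20 µM in the single-dose screen, limit read from the data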
Target sequence (Q01196 whole entry, looked up): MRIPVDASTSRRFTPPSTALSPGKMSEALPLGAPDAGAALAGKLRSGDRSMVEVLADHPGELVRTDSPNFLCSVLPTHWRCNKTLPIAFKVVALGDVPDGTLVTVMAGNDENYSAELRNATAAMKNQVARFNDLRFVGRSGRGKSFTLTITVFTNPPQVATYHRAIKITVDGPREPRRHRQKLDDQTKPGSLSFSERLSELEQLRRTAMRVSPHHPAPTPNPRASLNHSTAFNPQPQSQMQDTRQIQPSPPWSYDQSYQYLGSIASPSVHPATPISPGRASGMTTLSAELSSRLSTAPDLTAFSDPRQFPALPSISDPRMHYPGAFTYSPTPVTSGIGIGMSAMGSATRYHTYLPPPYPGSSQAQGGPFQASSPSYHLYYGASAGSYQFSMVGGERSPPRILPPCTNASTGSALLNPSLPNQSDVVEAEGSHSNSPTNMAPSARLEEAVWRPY
Target sequence (Q13951 whole entry, looked up): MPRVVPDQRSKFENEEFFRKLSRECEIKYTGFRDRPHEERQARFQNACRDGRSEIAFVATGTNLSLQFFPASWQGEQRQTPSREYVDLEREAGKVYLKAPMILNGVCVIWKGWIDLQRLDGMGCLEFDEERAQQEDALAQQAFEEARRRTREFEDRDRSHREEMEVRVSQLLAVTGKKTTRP
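Measured by: fluorescence energy transfer, 422 nm excitation, 530/480 nm emission; test system: Cerulean-tagged RUNX1 Runt domain (FRET donor) fusion protein; buffer or medium: Tris pH 7.5 buffer with BSA; compound: one dose, 20 µM compound, 1% DMSO; times: two 1 h room-temperature incubations shielded from light; benchmarks: unlabeled CBFb 5 µM, positive control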
Hck-Nef inh – inhibitors of Nef-activated human Hck kinase, primary screen, biochemical, Z-Lyte FRET, 384-well, Hck-YEEI. actives 0.68% (n = 220,000). Recombinant Hck-YEEI plus Nef, Z-Lyte FRET kinase assay. Tyrosine-protein kinase HCK (Homo sapiens), P08631. inhibition, % at 20 µM;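 active means Hck-Nef kinase inhibition above about 50%, limit read from the data; inactive means inhibition below that limit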
Runt-SMMHC FRET – inhibitors of RUNX1 Runt–CBFb-SMMHC binding, primary screen, biochemical, FRET, Cerulean-Runt, Venus-CBFb-SMMHC, uHTS; Runt-related transcription factor 1 (Homo sapiens) + Core-binding factor subunit beta …; Cerulean-Runt/Venus-CBFb-SMMHC FRET ratio 530/480, 1 h; inhibition, % at 20 µM; actives 0.74% (n = 220,000);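 active means mean inhibition across duplicate retests at 20 µM reaching about 50%, limit read from the data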;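 further: inhibitors lower the FRET ratio by blocking Runt binding to CBFb-SMMHC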
YIC counter – YIC intramolecular FRET probe signal interference, dose response, counter-screen for RanGTP-importin-beta inhibitor project, biochemical, fluorescence FRET; actives 40% (n = 1,000); Purified YIC probe, intramolecular FRET ratio YFP/CFP; IC50, µM; AID 435026, 2010; shares compounds with RanGTP-Imp inh;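 active means fitted half-maximal inhibitory concentration no more than tenfold above the top dose tested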
A number is an active result. Hits are enriched below; roughly 1.5% of the tested compounds scored in any of these assays.

How did CC(C)(C)n1cnc2cc(NCc3ccc(Br)cc3)ccc21 do in these assays?
CaV13 ICDI inh: inactive; RanGTP-Imp inh: 23; YIC counter: inactive

Results for N/C(=N\N=C\c1ccc2c(c1)OCO2)SC1CC(=O)N(c2ccc(C(=O)O)cc2)C1=O (stereo unspecified) ?
CaV13 ICDI inh: inactive; RanGTP-Imp inh: inactive; Runt-CBFb FRET: inactive; Hck-Nef inh: inactive; Runt-SMMHC FRET: inactive

How did COCCNC(=O)CSc1nc2cc(OC)c(OC)cc2c(=O)n1CCC1=CCCCC1 do in these assays?
CaV13 ICDI inh: inactive; RanGTP-Imp inh: inactive; Runt-CBFb FRET: inactive; Hck-Nef inh: inactive; Runt-SMMHC FRET: inactive

Results for COc1ccc(NC(=O)c2ccc(COc3ccccc3Br)o2)cc1OC ?
CaV13 ICDI inh: inactive; RanGTP-Imp inh: inactive; Runt-CBFb FRET: inactive; Hck-Nef inh: inactive; Runt-SMMHC FRET: inactive

What do the screens show for `O=c1cc(Nc2cccc(Br)c2)[nH]c(=O)[nH]1`?
CaV13 ICDI inh: inactive; RanGTP-Imp inh: inactive; Runt-CBFb FRET: inactive; Hck-Nef inh: inactive; Runt-SMMHC FRET: inactive

What do the screens show for `N#C/C(=C/c1cn(CC(=O)O)c2ccccc12)C(=O)NCc1ccccc1`?
CaV13 ICDI inh: inactive; RanGTP-Imp inh: 23; Runt-CBFb FRET: inactive; Hck-Nef inh: inactive; Runt-SMMHC FRET: inactive; YIC counter: inactive

Results for O=C(CN1C(=O)NC2(CCCC2)C1=O)Nc1nc2c(F)cc(F)cc2s1 ?
CaV13 ICDI inh: inactive; RanGTP-Imp inh: 19.7; YIC counter: inactive

Results for Cn1c(=O)c2c(SCC(=O)NCC3CCCO3)nc(-c3cccs3)nc2n(C)c1=O (stereo unspecified) ?
Runt-CBFb FRET: inactive; Runt-SMMHC FRET: inactive

How did COc1ccc2c(c1)C(c1ccc(C)o1)=NNC(c1cccnc1)=N2 do in these assays?
CaV13 ICDI inh: inactive; RanGTP-Imp inh: 21; Runt-CBFb FRET: inactive; Hck-Nef inh: inactive; Runt-SMMHC FRET: inactive; YIC counter: inactive

How did Cc1ccc(OCC(=O)NCCNC(=O)c2ccc(C)nc2)cc1 do in these assays?
CaV13 ICDI inh: inactive; RanGTP-Imp inh: 21; YIC counter: inactive

Results for COC(=O)C1=C(C)NC(C)=C(C(=O)OC)C1C(=O)OCCN1C(=O)c2ccccc2C1=O ?
CaV13 ICDI inh: inactive; RanGTP-Imp inh: inactive; Runt-CBFb FRET: inactive; Hck-Nef inh: inactive; Runt-SMMHC FRET: inactive

Results for COC(=O)c1ccc(CSc2ncnc3sc(C)c(C)c23)o1 ?
RanGTP-Imp inh: inactive; Runt-CBFb FRET: inactive; Hck-Nef inh: inactive; Runt-SMMHC FRET: inactive

What do the screens show for `Cc1cc(C)c2c(N)c(C(=O)NN3CC(=O)N(c4ccccc4F)CC3=O)sc2n1`?
CaV13 ICDI inh: inactive; RanGTP-Imp inh: 16; Runt-CBFb FRET: inactive; Hck-Nef inh: inactive; Runt-SMMHC FRET: inactive; YIC counter: inactive

What do the screens show for `Cc1ccccc1Cn1nnc(-c2cccc(C(=O)O)c2)n1`?
CaV13 ICDI inh: inactive; RanGTP-Imp inh: 16; Runt-CBFb FRET: inactive; Hck-Nef inh: inactive; Runt-SMMHC FRET: inactive; YIC counter: inactive

Results for COC(=O)c1cc(=O)n2c(sc3ccccc32)c1C#N ?
CaV13 ICDI inh: inactive; RanGTP-Imp inh: 45; Runt-CBFb FRET: 66; Hck-Nef inh: inactive; Runt-SMMHC FRET: 88; YIC counter: 4.1

What do the screens show for `COCCOC(=O)c1c(NC(=O)CNc2ccc(C)c(F)c2)sc(C(N)=O)c1C`?
CaV13 ICDI inh: inactive; RanGTP-Imp inh: inactive; Runt-CBFb FRET: inactive; Hck-Nef inh: inactive; Runt-SMMHC FRET: inactive

Results for Nc1c2c(nc3ccc(Br)cc13)N(c1ccccc1)CC2 ?
Runt-CBFb FRET: inactive; Hck-Nef inh: inactive; Runt-SMMHC FRET: inactive

Results for CC(C)(C)C(=O)NC(=S)Nc1ccc(S(=O)(=O)Nc2nccs2)cc1 ?
CaV13 ICDI inh: inactive; RanGTP-Imp inh: 17; Runt-CBFb FRET: inactive; Hck-Nef inh: inactive; Runt-SMMHC FRET: inactive; YIC counter: inactive

Results for Cc1ccc(NC(=O)C2CCN(S(=O)(=O)c3ccc(Cl)c(C(F)(F)F)c3)CC2)nc1 ?
CaV13 ICDI inh: inactive; RanGTP-Imp inh: 20; YIC counter: inactive

What do the screens show for `COc1ccc(-c2nc3ccccc3s2)cc1NC(C)=O`?
CaV13 ICDI inh: inactive; RanGTP-Imp inh: inactive; Runt-CBFb FRET: inactive; Hck-Nef inh: inactive; Runt-SMMHC FRET: inactive

What do the screens show for `Cc1ccccc1/C=N/Nc1ccnc2cc(Cl)ccc12`?
CaV13 ICDI inh: inactive; RanGTP-Imp inh: 23; Runt-CBFb FRET: inactive; Hck-Nef inh: inactive; Runt-SMMHC FRET: inactive; YIC counter: inactive

How did CCN1CCc2c(sc(NC(=O)c3ccc(C(=O)c4ccccc4)cc3)c2C(N)=O)C1 do in these assays?
CaV13 ICDI inh: inactive; RanGTP-Imp inh: inactive

How did CC1=C(C(=O)OCC2CCCO2)C(c2ccccc2OC(C)C)C2=C(CC(c3ccco3)CC2=O)N1 (stereo unspecified) do in these assays?
RanGTP-Imp inh: 28; Runt-CBFb FRET: inactive; Hck-Nef inh: inactive; Runt-SMMHC FRET: 103; YIC counter: 6.9

How did CN1CCc2c(C#N)c(N3CCCCC3)nc(NCc3ccccc3)c2C1 do in these assays?
CaV13 ICDI inh: inactive; RanGTP-Imp inh: inactive; Runt-CBFb FRET: inactive; Hck-Nef inh: inactive; Runt-SMMHC FRET: inactive

How did CCOc1cc(C2C3=C(CCCC3=O)N(CC(=O)O)C3=C2C(=O)CCC3)ccc1OC do in these assays?
CaV13 ICDI inh: inactive; RanGTP-Imp inh: inactive

Results for Oc1cccc(/C=N/Nc2cc(N3CCCC3)nc(N3CCCC3)n2)c1 ?
CaV13 ICDI inh: inactive; RanGTP-Imp inh: 20.7; Runt-CBFb FRET: inactive; Hck-Nef inh: inactive; Runt-SMMHC FRET: inactive; YIC counter: inactive

What do the screens show for `COC(=O)COc1ccc2cc(-c3ccccc3)c(=O)oc2c1`?
CaV13 ICDI inh: inactive; RanGTP-Imp inh: inconclusive

What do the screens show for `O=C(N/N=C\c1cn(-c2ccccc2)nc1-c1ccccc1)c1ccc2c(c1)OCO2`?
RanGTP-Imp inh: inactive; Runt-CBFb FRET: inactive; Hck-Nef inh: inactive; Runt-SMMHC FRET: inactive

What do the screens show for `Cc1cc2oc3cc(NCCC4CCCN4C)ccc3c(=O)c2cc1C` (stereo unspecified)?
CaV13 ICDI inh: 77; RanGTP-Imp inh: 31; YIC counter: 8.9

How did CCOC(=O)/C=C1\SCC(=O)N1CC(=O)c1ccc[nH]1 do in these assays?
CaV13 ICDI inh: inactive; RanGTP-Imp inh: 21; Hck-Nef inh: inactive; Runt-SMMHC FRET: inactive; YIC counter: inactive

What do the screens show for `CCOCCCNC(=S)NCCCNc1nc2cc3c(cc2cc1C#N)OCO3`?
CaV13 ICDI inh: inactive; RanGTP-Imp inh: 55.5; Runt-CBFb FRET: inactive; Hck-Nef inh: inactive; Runt-SMMHC FRET: 128.8; YIC counter: 13.1

How did Cc1oc2cc(O)ccc2c(=O)c1-c1nncn1-c1ccccc1 do in these assays?
CaV13 ICDI inh: inactive; RanGTP-Imp inh: 37.3; Runt-CBFb FRET: inactive; Hck-Nef inh: inactive; Runt-SMMHC FRET: 92.9; YIC counter: 14.1
